Sampled rows, rich in hits. Any-hit rate of the full collection: about 4.6%.
HDAC3 inhib = inhibitors of human histone deacetylase 3; O15379; recombinant HDAC3, fluorogenic peptide/trypsin coupled, fluorescence; inhibition, % at 8.3 µM; 0.15% of 320,000 active; in the data active means inhibition above about 26%, passing the limit was not always enough; inconclusive means no clear call, values can overlap the other calls
Target sequence (O15379 whole entry, looked up): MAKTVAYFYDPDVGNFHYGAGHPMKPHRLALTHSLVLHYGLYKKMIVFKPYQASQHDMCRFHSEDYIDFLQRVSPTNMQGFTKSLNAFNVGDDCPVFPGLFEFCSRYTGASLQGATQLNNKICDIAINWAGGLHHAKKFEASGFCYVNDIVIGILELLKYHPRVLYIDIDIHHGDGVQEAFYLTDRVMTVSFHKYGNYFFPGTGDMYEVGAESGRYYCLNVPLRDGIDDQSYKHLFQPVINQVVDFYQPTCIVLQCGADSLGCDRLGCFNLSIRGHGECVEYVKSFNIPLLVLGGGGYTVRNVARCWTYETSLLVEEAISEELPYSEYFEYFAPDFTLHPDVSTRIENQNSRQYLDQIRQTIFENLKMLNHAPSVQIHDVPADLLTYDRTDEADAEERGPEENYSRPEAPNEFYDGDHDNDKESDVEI
Rtt109 Vps75 = blocks Candida albicans Rtt109/Vps75 acetyltransferase activity; purified Rtt109/Vps75, ThioGlo CoA-SH fluorescence, 4 h; inhibition, % at 34.9 µM; 0.16% of 330,000 active;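 active means inhibition of at least 50% in every replicate; inconclusive means best replicate reaches 50% inhibition but some replicates fall short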
ALR H2O2 inh = human ALR oxidase inhibition via reduced H2O2; P55789; inhibition, % (concentration not given with the values); purified ALR, DTT oxidation, H2O2 HRP-luminol luminescence; 3.8% of 290,000 active;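 active means mean replicate inhibition above about 79%, with every replicate also reaching it, limit read from the data; inconclusive means only one of the two criteria met; inactive means mean below limit and not every replicate reaching it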
UCH37 DUB inh = human UCH37 deubiquitinating enzyme inhibition. inhibition, % (no concentration beside the values). 0.33% of 330,000 active. Q9Y5K5. purified proteasome/UCH37, Ub-AMC cleavage fluorescence;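 active means mean inhibition over replicate wells above about 20%, limit read from the data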;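 further: 0% = compound-free wells with enzyme and 100% = wells lacking proteasome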
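system = Proteasome-associated human UCH37 deubiquitinase | amount = 0.15 nM proteasome as dispensed | medium = pH 7.4 Tris-HCl (50 mM) with ovalbumin, ATP-MgCl2, DTT | incubation = 30 min preincubation with enzyme, 25 min cleavage at room temperature | detection = AMC fluorescence 355/460 nm | read-out basis = percent inhibition | controls = no-proteasome and no-compound wells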
FAS-TE inh = blocks the thioesterase domain of human fatty acid synthase; recombinant FAS-TE, OMFH fluorogenic substrate, fluorescence endpoint; P49327; inhibition, % at 15 µM; 0.67% of 360,000 active;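 active means compounds whose normalised, plate-corrected inhibition of enzyme fluorescence in the single-dose primary screen is 50% or more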;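 further: 0% = DMSO with enzyme and 100% = substrate without enzyme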
PfM18AAP inh-1 = blocks P. falciparum M18 aspartyl aminopeptidase; recombinant PfM18AAP, H-Glu-NHMec fluorogenic cleavage; inhibition, % at 7.35 µM; 1.2% of 290,000 active;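 active means inhibition above the campaign mean inhibition over all tested compounds plus 3 SD, cut at about 28% in these data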;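 further: 0% = plate median of test compound wells and 100% = 2 mM ZnCl2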
PfM18AAP inh-2 = PfM18AAP inhibition, confirmation. shares compounds with PfM18AAP inh-1. recombinant PfM18AAP, H-Glu-NHMec fluorogenic cleavage. inhibition, % at 7.35 µM. 28% of 2,400 active;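 active means mean inhibition over replicate wells above the hit cutoff set for the earlier primary screen, cut at about 29% in these data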;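 further: 0% = median of test compound wells and 100% = 2 mM ZnCl2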
CTSL1 counter = Cathepsin L (human) inhibition, confirmation | shares compounds with PfM18AAP inh-1 | purified cathepsin L1, Z-Leu-Arg-MCA fluorescence | inhibition, % at 5.96 µM | 2,400 tested, under 10 active;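 active means average inhibition across replicates above the hit cutoff set in the earlier primary screen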;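 further: 0% = median of test compound wells and 100% = Z-Phe-Ala-diazomethylketone 1 µM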
Target sequence (P07711 whole entry, looked up): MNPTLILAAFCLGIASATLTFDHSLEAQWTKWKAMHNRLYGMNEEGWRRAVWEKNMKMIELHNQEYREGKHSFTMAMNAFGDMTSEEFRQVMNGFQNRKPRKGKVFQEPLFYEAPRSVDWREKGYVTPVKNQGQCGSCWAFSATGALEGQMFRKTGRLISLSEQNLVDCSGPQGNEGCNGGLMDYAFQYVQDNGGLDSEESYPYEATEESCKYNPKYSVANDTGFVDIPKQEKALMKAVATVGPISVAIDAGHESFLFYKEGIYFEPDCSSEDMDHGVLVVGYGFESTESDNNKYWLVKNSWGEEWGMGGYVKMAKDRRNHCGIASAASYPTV
* marks the source's active call; other numbers are inactive results; ? = inconclusive; nt = no result given.

SMILES | HDAC3 inhib | Rtt109 Vps75 | ALR H2O2 inh | UCH37 DUB inh | FAS-TE inh | PfM18AAP inh-1 | PfM18AAP inh-2 | CTSL1 counter
CN(C)C(=S)Nc1ccc2c(c1)OCO2 | 14.7 | -9.3 | 22.1 | 0.9 | -3.6 | 37.6* | 5.0 | 1.4
CCCC1S/C(=N/N=Cc2cccs2)NC1=O (centres undefined) | nt | nt | nt | 8.3 | nt | nt | nt | nt
Oc1ccc(/C=N/N(c2ccccc2)c2ccccc2)c(O)c1O | 1.4 | -9.1 | nt | nt | 7.4 | 47.6* | -14.6 | -7.6
CCOC(=O)c1cc(C(O)(C(F)(F)F)C(F)(F)F)c(N=CN(C)C)o1 | nt | nt | nt | 1.4 | nt | nt | nt | nt
NC1=NC(=O)/C(=C/c2cccc(-c3ccc(S(N)(=O)=O)cc3)c2)S1 | -11.9 | 1.3 | 1.6 | 0.5 | -12.6 | 10.3 | nt | nt
O=C(NN=Cc1ccccc1OC(=O)N1CCOCC1)c1cccs1 | nt | nt | nt | -21.9 | nt | nt | nt | nt
NC(=S)NN=Cc1c[nH]c2ccccc12 | nt | nt | nt | 7.2 | nt | nt | nt | nt
NC(=S)NNC(=O)Nc1ccc(Cl)c(Cl)c1 | 4.7 | 3.3 | 93.9* | nt | -12.7 | 35.5* | 14.0 | 1.9
CCOc1ccc(NS(=O)(=O)c2ccc(NC(=S)NC(C)=O)cc2)cc1 | 8.6 | -2.1 | -12.9 | 3.6 | 13.9 | 2.3 | nt | nt
Cn1c(=O)[nH]c(=O)c2c1nc(SCCN1CCCCC1)n2CCCc1ccccc1 | 12.7 | ? | 5.9 | 0.4 | 0.2 | 54.6* | 7.5 | -0.8
CC(/C=C/c1ccccc1F)=NNC(=O)c1cccc(F)c1 | nt | nt | nt | 5.3 | nt | nt | nt | nt
COc1ccc(-n2c(CNC(=O)COc3ccccc3)n[nH]c2=S)cc1 | -5.7 | -2.6 | 0.2 | -2.8 | 0.7 | 32.7* | 4.0 | -0.6
COc1ccc(C2C3=C(CCCC3=O)Nc3nc(-c4cc(OC)c(OC)c(OC)c4)nn32)cc1OC (centres undefined) | 6.3 | -2.7 | -2.7 | -2.7 | -2.2 | -6.5 | nt | nt
O=C(c1ccc(Cl)cc1)c1c[nH]c(C(=O)NNc2cccc(Cl)n2)c1 | -4.2 | -7.0 | 0.4 | 2.7 | -5.1 | 51.0* | 35.8* | -5.7
CN(CC(=O)Nn1cnnc1)S(=O)(=O)c1cc(Cl)ccc1Cl | -5.7 | -1.0 | -13.7 | 1.7 | -5.2 | 43.7* | 44.9* | 3.2
Cc1ccc(C(C)C)c(OCc2ccc(C(=O)NN=Cc3ccc(O)c(O)c3)cc2)c1 | nt | nt | nt | -11.8 | nt | nt | nt | nt
O=c1cnnc(NN=Cc2ccc3c(c2)OCO3)[nH]1 | nt | nt | nt | 4.5 | nt | nt | nt | nt
COc1ccc2nc(NC(=O)Cn3cnc4c(=O)n(C)c(=O)n(C)c43)sc2c1 | -3.6 | -2.4 | nt | 0.2 | -5.0 | -5.0 | nt | nt
CC1CCN(C(=O)COC(=O)c2ccc(Cl)nc2)CC1 | -1.9 | -2.3 | 0.7 | 1.9 | -3.8 | nt | nt | nt
Brc1ccc(-c2ccc(C=NNc3nc4ccccc4[nH]3)o2)cc1 | nt | nt | nt | -125.3 | nt | nt | nt | nt
Cc1c(Cl)cccc1NC(=O)CSCC(N)=O | -8.1 | -24.6 | -3.8 | 0.3 | -12.2 | -8.4 | nt | nt
Cc1ccc(C(=O)/C=C/c2c[nH]c3ccccc23)cc1 | 7.0 | 15.6 | 37.3 | -6.5 | 1.5 | -1.6 | nt | nt
CCN(CCCNC(=O)CN1C(=O)COc2ccccc21)c1cccc(C)c1 | 0.5 | -5.0 | 99.4* | 0.4 | 1.3 | 49.2* | -12.3 | 1.8
O=C(O)c1ccc2nc(-c3ccco3)c(-c3ccco3)nc2c1 | nt | -2.8 | nt | -75.5 | -9.1 | 35.5* | -1.4 | 4.0
Cc1cc(SCC(=O)N/N=C/c2ccc(O)c(O)c2O)c(C)cc1Br | -1.5 | 0.9 | 95.2* | nt | 15.6 | 53.0* | 22.1 | -7.9
SMILES | HDAC3 inhib | Rtt109 Vps75 | ALR H2O2 inh | UCH37 DUB inh | FAS-TE inh | PfM18AAP inh-1 | PfM18AAP inh-2 | CTSL1 counter
Cc1cc(N/N=C/c2ccccc2O)nc(-c2ccccc2O)n1 | 5.9 | 3.6 | -0.2 | nt | 2.4 | 41.9* | 39.6* | 8.6
O=C(Oc1ccccc1O)c1cccc2ccccc12 | 1.8 | nt | 66.5 | nt | 6.1 | 61.3* | 4.5 | -0.1
Cc1ccc(C=NNC(=O)Cc2ccc(Cl)cc2)c(O)c1 | nt | nt | nt | 0.9 | nt | nt | nt | nt
O=S(=O)(Nc1cccc2ccccc12)c1cccs1 | 10.2 | -10.7 | 15.7 | -4.3 | -0.3 | 0.9 | nt | nt
CC(=O)Oc1oc(-c2ccccc2)nc1C=Nc1ccccc1 | ? | 3.6 | 49.8 | 1.8 | -10.8 | -1.1 | nt | nt
CCOc1cc(C2Nc3ccccc3NC3=C2C(=O)CC(C)(C)C3)ccc1O (centres undefined) | 0.0 | 1.3 | 89.8* | 7.4 | -3.4 | 36.8* | -28.4 | -8.1
COc1cc(/C=N/Nc2ccc(C(=O)O)cc2)ccc1O | -3.0 | 7.1 | 99.2* | nt | -7.1 | 50.5* | 22.0 | 3.2
O=C(CC12CC3CC(CC(C3)C1)C2)NN=Cc1ccc[nH]1 | nt | nt | nt | 3.7 | nt | nt | nt | nt
Cc1cccc(C)c1-n1c(C)cc(/C=N\Nc2ccc([N+](=O)[O-])cn2)c1C | -8.8 | -1.5 | -2.6 | nt | -12.7 | 51.2* | -24.1 | 3.4
COc1ccc(S(=O)(=O)Nc2cc(SCC(=O)O)c(O)c3ccccc23)cc1 | 3.9 | -6.6 | 56.4 | 16.0 | 7.3 | 32.7* | -0.3 | -1.8
CC1CC(C)CN(S(=O)(=O)c2ccc(NN)nc2)C1 (centres undefined) | nt | -1.1 | nt | 4.2 | -4.7 | 45.9* | 33.4* | 0.7
CCCc1nnc(NC(=O)CSc2ncn[nH]2)s1 | -6.6 | -10.2 | 0.0 | -2.3 | -5.8 | 39.6* | 44.3* | -9.7
Cc1ncc(CO)c(/C=N/Nc2ccc(C(F)(F)F)cn2)c1O | 12.3 | -7.0 | 5.5 | nt | -1.1 | 47.7* | -26.5 | 0.8
O=C(Nc1ccccc1C(=O)NN=Cc1ccco1)c1ccc(Cl)cc1 | nt | nt | nt | -3.3 | nt | nt | nt | nt
COc1ccc(/C=N/Nc2ccc([N+](=O)[O-])cc2)cc1O | 0.7 | 9.1 | 95.3* | nt | -13.1 | 48.0* | 9.6 | 7.1
Cc1ccc(-c2csc3n[nH]c(=S)n23)cc1 | 16.9 | -9.3 | 97.8* | 0.9 | -6.7 | 63.4* | 51.9* | -0.4
CCOC(=O)Cn1cc(C=NNC(=O)CC#N)c2ccccc21 | nt | nt | nt | 2.1 | nt | nt | nt | nt
O=C(CSc1ncn[nH]1)Nc1nc(-c2ccccc2)cs1 | 0.9 | -10.0 | -5.0 | 28.4* | -180.1 | 40.0* | 46.0* | -1.4
O=C(CCc1ccccc1)OCC(=O)c1ccc([N+](=O)[O-])cc1 | 0.5 | 0.4 | -2.3 | 0.4 | 15.5 | 46.2* | -24.8 | -5.2
O=c1cc(CN2CCN(c3ccccc3O)CC2)nc2sccn12 | -8.5 | 5.7 | 98.6* | 2.1 | 1.3 | 35.0* | -12.7 | -0.6
COc1ccccc1CNC(=O)CC(C)=NNC(=O)Cc1ccc(Cl)cc1 | nt | nt | nt | 1.9 | nt | nt | nt | nt
O=C(/C=C/c1ccccc1)n1cnnc1SC/C=C/c1ccccc1 | -0.9 | 2.1 | 6.0 | 3.0 | 3.6 | 41.4* | 27.4 | -4.7
CC(C)C(=O)NNc1ccccc1 | 8.2 | 13.6 | 42.3 | 0.8 | -7.3 | 3.9 | nt | nt

Assay outcomes deposited in PubChem by several laboratories.
